NPY1 pot ag: potentiators or agonists of human neuropeptide Y receptor Y1 | P25929 | NPY-Y1 expressing cells, potentiator/agonist activation | activation, % at 3.6 µM | 220,000 tested, 0.37% active | AID 1304; in the data active means activation above about 33%, passing the limit was not always enough;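 further: cells stimulated with NPY at EC10 then isoproterenol at EC100; 0% = low agonist plus stimulus and 100% = saturating agonist plus stimulus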
Target sequence (P25929 whole entry, looked up): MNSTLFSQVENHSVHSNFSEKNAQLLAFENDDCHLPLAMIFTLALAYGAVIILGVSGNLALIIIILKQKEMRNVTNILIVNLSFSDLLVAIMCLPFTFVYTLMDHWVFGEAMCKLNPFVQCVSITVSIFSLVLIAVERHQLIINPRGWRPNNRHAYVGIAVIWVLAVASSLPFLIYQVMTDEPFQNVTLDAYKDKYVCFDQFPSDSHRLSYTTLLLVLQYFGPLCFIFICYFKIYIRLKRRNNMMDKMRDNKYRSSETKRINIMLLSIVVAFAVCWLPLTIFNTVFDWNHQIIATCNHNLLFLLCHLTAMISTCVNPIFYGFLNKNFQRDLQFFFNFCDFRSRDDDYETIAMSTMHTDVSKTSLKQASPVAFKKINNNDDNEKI
NPY2 pot ag: potentiators or agonists of human neuropeptide Y receptor Y2 | cells expressing NPY-Y2, potentiator/agonist read-out | activation, % at 3.6 µM | P49146 | 220,000 tested, 0.45% active; in the data active means activation above about 27%;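 further: cells stimulated with NPY near EC25 plus isoproterenol at EC100; 0% = vehicle plus submaximal agonist and 100% = vehicle plus saturating agonist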
WT yeast gro inh: growth inhibition of WT yeast, mitochondrial fusion screen. mitochondrial fusion phenotypic screen, WT strain. inhibition, % at 10 µM. 190,000 tested, 2.1% active. AID 1362; in the data active means inhibition above about 58%; tested in S. cerevisiae
NPY-Y2 antag: NPY-Y2 (human) receptor antagonism; AID 793; P49146; 140,000 tested, 0.99% active; inhibition, % at 2.7 µM; NPY-Y2 expressing cells, antagonist mode; in the data active means inhibition above about 17%;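 further: 0% = vehicle with agonist challenge and 100% = reference antagonist with challenge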
NPY Y1 blocker: antagonists of human neuropeptide Y receptor Y1 | 200,000 tested, 1% active | HEK293-CNG Y1 cells, membrane potential fluorescence; NPY at EC95, then isoproterenol | AID 1040 | inhibition, % at 3.6 µM;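 active means inhibition above the campaign mean inhibition of all tested compounds plus 3 SD, cut at about 20% in these data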;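 further: 0% = DMSO wells given NPY plus isoproterenol and 100% = isoproterenol alone without NPY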
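Test system: HEK293 cells co-expressing NPY Y1 receptor and cyclic-nucleotide gated channel; Also added: NPY (25 nM), isoproterenol (1 µM), Ro 20-1724 (25 µM); Compound dosing: one concentration, 3.6 µM, in 0.4% DMSO; Timing: dye 3 h, compound 60 min room temperature, stimulation 45 min; Technique: Membrane-potential fluorescent dye readout.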
RAM inhibit: blocks the yeast RAM network. S. cerevisiae dse1pr::URA3 reporter, 5-FOA growth OD615, 2 d; analog-sensitive cbk1-as2 kinase mutant strain. inhibition, % at 50 µM. 190,000 tested, 1.8% active;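 active means inhibition above a set limit, 3 SD over mean compound inhibition, cut at about 8.4% in these data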;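 further: 0% = DMSO-only wells with no growth and 100% = 10 µM 1-NA-PP1 full growth; inhibition rescues growth on 5-FOA so higher OD means more RAM inhibition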
NPY1 antag ctr: counter-screen for NPY-Y2 antagonists: human NPY-Y1 antagonism; shares compounds with NPY-Y2 antag; cell-based NPY-Y1 antagonism counterscreen; inhibition, % at 3.6 µM; 710 tested, 19% active; in the data active means inhibition above about 20%;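 further: cells challenged with NPY then isoproterenol with cAMP sensed through a CNG channel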
NPY2 antag conf: human NPY-Y2 antagonism, confirmation. 710 tested, 32% active. inhibition, % at 2.8 µM. HEK293 NPY-Y2 CNG channel, membrane potential fluorescence. AID 1257. shares compounds with NPY-Y2 antag;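 active means mean inhibition of triplicate wells above the hit cutoff set in the primary screen, cut at about 17% in these data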;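 further: 0% = DMSO with NPY challenge and 100% = BIIE0246 high control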
* hit, by the source's call; . = no result shown; ! = repeats disagree. A selection: hits, their analogues and other compounds. The true share with any hit is near 4.9%.

SMILES	NPY1 pot ag	NPY2 pot ag	WT yeast gro inh	NPY-Y2 antag	NPY Y1 blocker	RAM inhibit	NPY1 antag ctr	NPY2 antag conf
COc1cccc(CNc2nc3ccccc3n2CCN2CCCCC2)c1	-27	-16	31	19*	14	1	13	16
Cc1ccc2cccc(NC(=S)NC(=O)c3ccccc3)c2n1	-48	-51	-16	22*	14	1	20*	43*
CCN1CCN(C(=O)N[C@@H](C(=O)N[C@@H]2C(=O)N3[C@@H]2SC(C)(C)[C@@H]3C(=O)O)c2ccccc2)C(=O)C1=O	-1	1	3	-1	-1	0	.	.
Cc1cc(C(=O)COC(=O)c2ccc(N)cc2)c(C)n1-c1c(C)n(C)n(-c2ccccc2)c1=O	5	0	-7	.	3	1	.	.
CC(C)C(OC(=O)CN1C(=O)COc2ccccc21)C(=O)NC1CCCC1 (configuration not stated)	-5	-1	-4	18*	17	1	10	7
OC(CNCc1ccc(F)cc1)(c1ccc(F)cc1)c1ccc(F)cc1	-9	-2	-6	20*	16	1	16	10
CC(=O)c1sc2nc(C)c3c(c2c1N)CCCC3	-13	-25	.	.	.	.	.	.
CC(c1cccs1)N(Cc1ccco1)C(=O)Nc1ccc(Cl)c(Cl)c1 (configuration not stated)	16	-9	64*	10	16	11*	.	.
Cc1cc(C)nc(N/N=C/C2=C(N3CCOCC3)C(=C/c3ccccc3)/CC2)n1	0	6	33	76*	17	4	56*	72*
CO/N=C(/CS(=O)Cc1ccc(Cl)cc1)c1ccc(Cl)cc1 (configuration not stated)	5	-16	7	18*	14	4	10	3
O=C(NCCN1CCCC1)c1ccc(CS(=O)(=O)c2c(Cl)cccc2Cl)o1	7	14	11	1	-1	0	.	.
Cc1ccc(NC(=S)NCCSc2ccc(Cl)cc2)cc1	-1	-8	25	.	1	2	.	.
CCc1ccc(/C=C/C(=O)c2ccc(N3CCOCC3)cc2)cc1	-26	-15	31	4	11	4	.	.
Cc1cc(Cl)ccc1OCCCC(=O)N1CCCc2ccccc21	-16	-23	-21	27*	19	3	23*	40*
O=C(Nc1cccc(S(=O)(=O)N2CCCCC2)c1)c1ccc2ccccc2n1	-9	-9	21	20*	9	6	10	13
CSc1nnc(Cn2c(=O)sc3ccccc32)n1C	1	1	-7	-1	-3	0	.	.
COC(=O)c1ccc(COC(=O)c2ccc(N(C)C)cc2)cc1	-46	-5	2	20*	8	5	4	10
CC(C)(C)n1nnnc1C(c1cccnc1)N(Cc1ccccc1)Cc1ccco1 (configuration not stated)	-1	-4	-7	18*	18	0	6	2
CC(C)C(O)(C#CCN1CCCCC1)c1ccccc1 (configuration not stated)	-1	11	10	3	-2	-1	.	.
CC(C)(C)C1CCC(=NNc2nc3ccccc3[nH]2)CC1 (configuration not stated)	-14	-10	11	.	2	1	.	.
Nc1c2c(nc3sc4c(c13)CCCC4)CCCCCC2	-10	0	15	19*	7	0	14	18*
Cc1nc(-c2ccccc2)sc1C(=O)CSc1ccc(Cl)cc1	-12	-3	20	20*	17	1	14	25*
O=C(COc1ccc(Cl)cc1)NCc1nnc2c3ccccc3c(-c3ccccc3)nn12	6	-4	18	13	6	2	.	.
Cc1cc(N/N=C/c2ccc(O)cc2O)nc(-n2nc(C)cc2C)n1	11	12	1	1	0	1	.	.
CCN(CC)C(C(=O)Nc1ccc(C(C)C)cc1)c1ccc2c(c1)OCO2 (configuration not stated)	-6	-14	9	18*	16	-1	7	14

Source: PubChem BioAssay (several laboratories)
